Measured values taken from ChEMBL document CHEMBL1126206, “Potential anti-AIDS naphthalenesulfonic acid derivatives. Synthesis and inhibition of HIV-1 induced cytopathogenesis and HIV-1 and HIV-2 reverse transcriptase activities” (J Med Chem, 1992).

Experiments:
MT4 = assay: Evaluated for 50% antiviral effective concentration based on inhibition of HIV-1 (HTLV-IIIB) induced cytopathogenicity in MT-4 cells; format: functional, cell-based; details: Homo sapiens
How it was run: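 MT-4 cells were infected with HIV-1 HTLV-IIIB at MOI 0.02 and cultured with a range of compound concentrations for 4 days. Viable cells were counted by MTT.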

[1] = Evaluated for 50% cytotoxic concentration based on reduction of viability of mock-infected cells; format: cell-based; details: human, MT4 cells (mock-infected)
How it was run: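 Mock-infected MT-4 cells were cultured with a range of compound concentrations for 4 days, and viability was read by MTT.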

[2] = molecular target: Human immunodeficiency virus type 1 reverse transcriptase (Human immunodeficiency virus 1, UniProt Q72547); assay: Inhibition of purified HIV-1 reverse transcriptase
How it was run: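 Recombinant dimeric RT expressed in E. coli (HIV-1 p66/p51, HIV-2 p68/p55), 0.08 μg per reaction; identical conditions for both enzymes. Buffer: 50 mM Tris-HCl pH 8.0, 150 mM KCl, 5 mM MgCl2, 0.5 mM EGTA, 5 mM DTT, 0.3 mM glutathione. Template-primer poly(rA)·oligo(dT)12-18 with 20 μM TTP plus [3H]TTP. Compound in DMSO or water. Incubated 1 h at 37 °C, stopped with EGTA. Incorporation read on DE-81 filters by scintillation.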

Row | Compound | EC50 (MT4) [µM] | CC50 [1] [µM] | IC50 [2] [µM]
1 | Nc1ccc2c(S(=O)(=O)O)cc(S(=O)(=O)O)c(N)c2c1O | > 7.7 | 7.7 | –
2 | O=S(=O)(O)c1cc(NS(=O)(=O)c2ccc(-c3ccc(S(=O)(=O)Nc4cc(S(=O)(=O)O)cc5cc(S(=O)(=O)O)cc(S(=O)(=O)O)c45)cc3)cc2)c2c(S(=O)(=O)O)cc(S(=O)(=O)O)cc2c1 | 36 | > 100 | > 849
3 | O=S(=O)(O)c1ccc(-c2ccc(S(=O)(=O)Nc3cc(S(=O)(=O)O)cc4cc(S(=O)(=O)O)cc(S(=O)(=O)O)c34)cc2)cc1 | > 100 | > 100 | > 1000
4 | CCCCCCCCCCCCCCCC(=O)Nc1cc(S(=O)(=O)O)cc2cc(S(=O)(=O)O)cc(S(=O)(=O)O)c12 | > 42 | 42 | 55
5 | CC(=O)Nc1cc(S(=O)(=O)O)cc2cc(S(=O)(=O)O)cc(S(=O)(=O)O)c12 | > 100 | > 100 | > 1000
6 | CC(=O)Nc1cc(S(=O)(=O)O)cc2cc(S(=O)(=O)O)cc(OC(C)=O)c12 | > 500 | > 500 | > 1000
7 | O=C(O)CCCC(=O)Nc1cc(S(=O)(=O)O)cc2cc(S(=O)(=O)O)cc(O)c12 | > 500 | > 500 | > 1000
8 | COc1cc(S(=O)(=O)O)cc2cc(S(=O)(=O)[O-])cc([N+](C)(C)C)c12 | > 500 | > 500 | > 1000
9 | COc1cc(S(=O)(=O)O)cc2cc(S(=O)(=O)O)cc(N(C)C)c12 | > 500 | > 500 | > 1000
10 | O=C(O)CCCCCCCCC(=O)Nc1cc(S(=O)(=O)O)cc2cc(S(=O)(=O)O)cc(O)c12 | 134 | > 500 | 135
11 | Nc1cc(S(=O)(=O)O)cc2cc(S(=O)(=O)O)cc(S(=O)(=O)O)c12 | > 100 | > 100 | > 1000
12 | O=C(CCCCCCCCCCC(=O)Nc1cc(S(=O)(=O)O)cc2cc(S(=O)(=O)O)cc(S(=O)(=O)O)c12)Nc1cc(S(=O)(=O)O)cc2cc(S(=O)(=O)O)cc(S(=O)(=O)O)c12 | > 51 | > 100 | 136
13 | Nc1c(S(=O)(=O)O)cc2cc(S(=O)(=O)O)cc(O)c2c1O | > 12 | 12 | 162
14 | CC(=O)Oc1cc(S(=O)(=O)O)cc2cc(S(=O)(=O)O)cc(OC(C)=O)c12 | > 461 | 461 | > 1000
15 | CC(=O)Oc1cc(S(=O)(=O)O)cc2cc(S(=O)(=O)O)c(N=Nc3ccccc3)c(OC(C)=O)c12 | > 500 | > 500 | > 1000
16 | O=C(O)c1cc(NS(=O)(=O)c2ccc(-c3ccc(S(=O)(=O)Nc4cc(C(=O)O)c(O)c(S(=O)(=O)O)c4)cc3)cc2)cc(S(=O)(=O)O)c1O | 52.5 | 247 | 427
17 | CCCCCCCCCCCCCCCC(=O)Nc1cc(S(=O)(=O)O)cc2cc(S(=O)(=O)O)cc(O)c12 | 37 | 250 | –
18 | CCCCCCCCCCCCCCCC(=O)Oc1cc(S(=O)(=O)O)cc2cc(S(=O)(=O)O)cc(OC(=O)CCCCCCCCCCCCCCC)c12 | > 15 | 15 | –
19 | O=C(Nc1cc(S(=O)(=O)O)cc2cc(S(=O)(=O)O)cc(O)c12)c1ccccc1 | 358 | > 500 | 464
20 | CC(=O)Nc1cc(S(=O)(=O)O)cc2cc(S(=O)(=O)O)cc(O)c12 | 53 | 402 | 243
21 | Nc1ccc2cc(S(=O)(=O)O)cc(S(=O)(=O)O)c2c1 | > 500 | > 500 | > 1000
22 | O=S(=O)(O)c1cc(S(=O)(=O)O)c2cc(NS(=O)(=O)c3ccc(-c4ccc(S(=O)(=O)Nc5ccc6cc(S(=O)(=O)O)cc(S(=O)(=O)O)c6c5)cc4)cc3)ccc2c1 | 29.5 | > 500 | 125
23 | O=C(CCCCCCCCC(=O)Nc1cc(S(=O)(=O)O)cc2cc(S(=O)(=O)O)cc(O)c12)Nc1cc(S(=O)(=O)O)cc2cc(S(=O)(=O)O)cc(O)c12 | 9.7 | 288 | 52
24 | Nc1cc(S(=O)(=O)O)cc2cc(S(=O)(=O)O)cc(O)c12 | > 529 | 529 | > 1000
25 | Nc1cc(S(=O)(=O)O)c2ccccc2c1N | > 189 | 189 | 50
26 | O=S(=O)(O)c1cc(O)c2c(O)cc(S(=O)(=O)O)cc2c1 [CHROMOTROPATE] | > 1180 | 1180 | –
27 | Cc1ccc(C(=O)Nc2ccc(S(=O)(=O)O)c3cc(S(=O)(=O)O)cc(S(=O)(=O)O)c23)cc1NC(=O)c1cccc(NC(=O)Nc2cccc(C(=O)Nc3cc(C(=O)Nc4ccc(S(=O)(=O)O)c5cc(S(=O)(=O)O)cc(S(=O)(=O)O)c45)ccc3C)c2)c1 [SURAMIN] | 8.2 | 250 | –
